Experimental data published in ChEMBL document CHEMBL3351863, “Optimization of 2-phenyl-pyrimidine-4-carboxamides towards potent, orally bioavailable and selective P2Y(12) antagonists for inhibition of platelet aggregation” (Bioorg Med Chem Lett, 2014).

Key:
[1] = (§1) Cmax in Wistar rat at 10 mg/kg, po; type: ADME, organism-based; design: dose 10 mg/kg, route oral; conditions: Wistar, in vivo
Procedure, shortened: (§2)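 Rats dosed by iv infusion at 1 mg/kg (n = 2) or orally at 10 mg/kg (n = 3); plasma levels measured, limit of quantification ca. 1 ng/mL.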

Rattus norvegicus [2] = test: Oral bioavailability in Wistar rat at 10 mg/kg; type: ADME, organism-based; conditions: in vivo; procedure, shortened: as §2
[3] = Solubility in neutral pH; type: physicochemical
Cytochrome P450 2C9 = Cytochrome P450 2C9 (Homo sapiens, UniProt P11712); test: Inhibition of CYP2C9 in human liver microsomes assessed as reduction in diclofenac 4'-hydroxylation; type: ADME
Cytochrome P450 3A4 [4] = target: T1, Cytochrome P450 3A4 (Homo sapiens, UniProt P08684); test: Inhibition of CYP3A4 in human liver microsomes assessed as reduction in testosterone 6beta-hydroxylation; type: ADME
Liver microsome [5] = test: Metabolic stability assay in rat liver microsomes assessed as parent drug disappearance at 1 uM after 20 mins by HPLC and mass spectrometry method; type: ADME
Platelet [6] = test: Inhibition of ADP-induced platelet aggregation in human platelet rich plasma assessed as remaining activity at 100 nM by in-vitro light transmission aggregometry assay; type: functional
Procedure, shortened: (§3)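 Light transmission aggregometry in human platelet-rich plasma; compound incubated, aggregation triggered with 3 µM ADP; remaining activity (RA) recorded at a single compound level (1000, 500 or 100 nM).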

[7] = Solubility in basic pH; type: physicochemical
Platelet [8] = test: Inhibition of ADP-induced platelet aggregation in human platelet rich plasma assessed as remaining activity at 500 nM by in-vitro light transmission aggregometry assay; type: functional; procedure, shortened: as §3
[9] = target: Voltage-gated inwardly rectifying potassium channel KCNH2 (Homo sapiens, UniProt Q12809); test: Inhibition of human ERG expressed in HEK cells by patch-clamp assay; type: cell-based; conditions: hek293
P2Y purinoceptor 12 = P2Y purinoceptor 12 (Homo sapiens, UniProt Q9H244); test: Displacement of [3H]-2-methyl-thio-adenosine 5'-diphosphate from human recombinant P2Y12 expressed in CHO cell membranes by scintillation counting method
Procedure, shortened: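 CHO cells expressing recombinant P2Y₁₂ receptors, incubated with tritium-labeled 2-methyl-thio-adenosine 5'-diphosphate plus test compound; IC₅₀ from displacement curves, each point in triplicate; reference compound run with every compound set, and set re-analyzed if its IC₅₀ fell outside pre-set 95% confidence interval.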

Cytochrome P450 3A4 [10] = target: T1, Cytochrome P450 3A4; test: Inhibition of CYP3A4 in human liver microsomes assessed as reduction in midazolam 1'-hydroxylation; type: ADME
[11] = Protein binding in human plasma; type: ADME, cell-free; conditions: read-out: PPB (converted)
Cytochrome P450 2D6 = Cytochrome P450 2D6 (Homo sapiens, UniProt P10635); test: Inhibition of CYP2D6 in human liver microsomes assessed as reduction in dextromethorphan-O demethylation; type: ADME
[12] = Volume of distribution at steady state in Wistar rat at 1 mg/kg, iv or 10 mg/kg, po; type: ADME, organism-based; conditions: in vivo, read-out: Vdss; procedure, shortened: as §2
[13] = Half life in Wistar rat at 1 mg/kg, iv or 10 mg/kg, po; type: ADME, organism-based; conditions: in vivo; procedure, shortened: as §2
[14] = Potency shift, ratio of IC50 for inhibition of ADP-induced platelet aggregation in human platelet rich plasma to IC50 for displacement of [3H]-2-methyl-thio-adenosine 5'-diphosphate from human recombinant P2Y12 expressed in CHO cell membranes
Liver microsome [15] = test: Metabolic stability assay in human liver microsomes assessed as parent drug disappearance at 1 uM after 20 mins by HPLC and mass spectrometry method; type: ADME
Platelet [16] = test: Inhibition of ADP-induced platelet aggregation in human platelet rich plasma by in-vitro light transmission aggregometry assay; type: functional; conditions: Homo sapiens, Platelet, Plasma
Procedure, shortened: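 Human platelet-rich plasma incubated with compound, aggregation induced by 3 µM ADP and read by light transmission aggregometry; IC₅₀ derived from concentration–response curve.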

Rattus norvegicus [17] = test: AUC in Wistar rat at 10 mg/kg, po; type: ADME, organism-based, Plasma; design: dose 10 mg/kg, route oral; conditions: in vivo; procedure, shortened: as §2
Rattus norvegicus [18] = test: as §1; type: ADME, organism-based; design: dose 10 mg/kg, route oral; conditions: in vivo, BLD = below limit of detection; procedure, shortened: as §2

T1 sequence (P08684 whole entry): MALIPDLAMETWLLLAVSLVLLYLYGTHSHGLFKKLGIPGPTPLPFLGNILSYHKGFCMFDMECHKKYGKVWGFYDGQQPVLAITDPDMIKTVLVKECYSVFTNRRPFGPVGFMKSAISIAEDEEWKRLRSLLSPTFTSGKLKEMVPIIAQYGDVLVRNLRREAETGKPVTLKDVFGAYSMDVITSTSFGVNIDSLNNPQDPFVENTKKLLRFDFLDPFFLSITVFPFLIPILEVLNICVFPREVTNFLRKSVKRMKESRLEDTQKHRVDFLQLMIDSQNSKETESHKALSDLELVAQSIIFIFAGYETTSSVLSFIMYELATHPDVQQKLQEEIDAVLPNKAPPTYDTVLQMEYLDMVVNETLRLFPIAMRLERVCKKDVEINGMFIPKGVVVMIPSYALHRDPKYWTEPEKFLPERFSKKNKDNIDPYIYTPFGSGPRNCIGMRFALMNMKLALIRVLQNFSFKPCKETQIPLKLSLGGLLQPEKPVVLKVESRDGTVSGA
Chain of Voltage-gated inwardly rectifying potassium channel KCNH2 (Q12809 whole entry): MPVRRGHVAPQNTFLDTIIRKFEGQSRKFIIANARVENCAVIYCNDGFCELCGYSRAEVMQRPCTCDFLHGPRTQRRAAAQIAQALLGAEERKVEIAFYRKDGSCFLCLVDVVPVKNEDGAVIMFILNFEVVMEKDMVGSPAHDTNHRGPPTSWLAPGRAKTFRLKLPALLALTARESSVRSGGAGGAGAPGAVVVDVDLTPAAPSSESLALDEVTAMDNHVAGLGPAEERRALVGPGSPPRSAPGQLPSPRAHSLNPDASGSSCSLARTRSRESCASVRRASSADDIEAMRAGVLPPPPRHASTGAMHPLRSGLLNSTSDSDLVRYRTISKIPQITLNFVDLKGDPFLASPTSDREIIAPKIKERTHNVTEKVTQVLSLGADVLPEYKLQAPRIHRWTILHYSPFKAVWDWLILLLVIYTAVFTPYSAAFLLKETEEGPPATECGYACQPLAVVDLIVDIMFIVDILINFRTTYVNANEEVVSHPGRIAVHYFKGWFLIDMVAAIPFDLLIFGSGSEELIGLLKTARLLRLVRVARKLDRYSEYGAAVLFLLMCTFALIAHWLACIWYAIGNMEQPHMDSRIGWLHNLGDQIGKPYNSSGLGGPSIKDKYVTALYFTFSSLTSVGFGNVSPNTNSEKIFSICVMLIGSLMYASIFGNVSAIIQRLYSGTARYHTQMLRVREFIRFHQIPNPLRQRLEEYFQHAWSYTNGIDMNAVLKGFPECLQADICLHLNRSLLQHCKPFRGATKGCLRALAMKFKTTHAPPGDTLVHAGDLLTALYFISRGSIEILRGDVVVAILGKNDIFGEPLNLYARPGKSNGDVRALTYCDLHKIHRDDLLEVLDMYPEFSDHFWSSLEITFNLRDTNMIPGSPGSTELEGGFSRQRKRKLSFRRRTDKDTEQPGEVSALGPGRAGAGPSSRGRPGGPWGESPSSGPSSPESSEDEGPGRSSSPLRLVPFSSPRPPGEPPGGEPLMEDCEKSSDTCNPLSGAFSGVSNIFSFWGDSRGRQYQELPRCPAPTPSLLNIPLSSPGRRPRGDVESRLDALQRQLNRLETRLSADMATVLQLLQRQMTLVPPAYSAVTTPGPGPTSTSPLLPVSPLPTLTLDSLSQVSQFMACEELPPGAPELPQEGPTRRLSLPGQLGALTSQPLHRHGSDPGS
Chain of Cytochrome P450 2D6 (P10635 whole entry): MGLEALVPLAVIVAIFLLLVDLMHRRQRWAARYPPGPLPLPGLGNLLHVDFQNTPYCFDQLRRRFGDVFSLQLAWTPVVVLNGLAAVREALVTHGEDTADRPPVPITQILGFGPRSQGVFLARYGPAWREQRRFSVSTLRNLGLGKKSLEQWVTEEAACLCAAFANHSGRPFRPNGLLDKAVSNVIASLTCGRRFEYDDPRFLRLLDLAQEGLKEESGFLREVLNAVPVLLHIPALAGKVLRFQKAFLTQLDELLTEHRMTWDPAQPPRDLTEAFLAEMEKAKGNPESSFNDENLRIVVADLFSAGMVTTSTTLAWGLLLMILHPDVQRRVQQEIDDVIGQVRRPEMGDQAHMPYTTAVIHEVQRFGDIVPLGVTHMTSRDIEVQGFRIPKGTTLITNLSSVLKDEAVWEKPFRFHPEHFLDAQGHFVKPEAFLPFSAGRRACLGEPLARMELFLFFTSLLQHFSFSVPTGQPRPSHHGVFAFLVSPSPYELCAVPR
Chain of Cytochrome P450 2C9 (P11712 whole entry): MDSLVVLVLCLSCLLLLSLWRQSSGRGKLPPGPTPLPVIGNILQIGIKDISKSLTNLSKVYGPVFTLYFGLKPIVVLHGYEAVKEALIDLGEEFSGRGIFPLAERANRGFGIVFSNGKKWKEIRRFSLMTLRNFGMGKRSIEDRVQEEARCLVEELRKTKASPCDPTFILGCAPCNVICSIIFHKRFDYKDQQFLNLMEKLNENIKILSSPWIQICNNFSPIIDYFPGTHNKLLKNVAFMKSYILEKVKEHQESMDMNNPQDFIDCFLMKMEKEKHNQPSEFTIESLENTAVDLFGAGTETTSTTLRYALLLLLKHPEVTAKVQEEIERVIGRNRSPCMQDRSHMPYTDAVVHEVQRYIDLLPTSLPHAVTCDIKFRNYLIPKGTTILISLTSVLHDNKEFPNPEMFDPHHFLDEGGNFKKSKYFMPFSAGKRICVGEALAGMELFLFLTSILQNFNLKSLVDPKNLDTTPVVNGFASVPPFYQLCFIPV
Chain of P2Y purinoceptor 12 (Q9H244 whole entry): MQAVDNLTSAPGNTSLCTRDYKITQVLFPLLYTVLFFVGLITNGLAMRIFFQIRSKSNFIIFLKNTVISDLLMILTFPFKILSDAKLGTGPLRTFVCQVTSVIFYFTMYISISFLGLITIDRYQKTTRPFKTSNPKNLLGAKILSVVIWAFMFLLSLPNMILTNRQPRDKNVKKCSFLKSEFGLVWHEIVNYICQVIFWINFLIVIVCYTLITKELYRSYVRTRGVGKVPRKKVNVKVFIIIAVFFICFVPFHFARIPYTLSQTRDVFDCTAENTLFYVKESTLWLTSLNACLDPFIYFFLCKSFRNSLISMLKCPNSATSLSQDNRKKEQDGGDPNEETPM

solubility [3]	inhibition (INH) (Cytochrome P450 2C9)	inhibition (INH) (Cytochrome P450 3A4 [4])	Stability (Liver microsome [5])	solubility [7]	inhibition (INH) (Cytochrome P450 3A4 [10])	inhibition (INH) (Cytochrome P450 2D6)	Stability (Liver microsome [15])	IC50 (Platelet [16]) [nM]	SMILES	Activity (Platelet [6]) [%]	Activity (Platelet [8]) [%]	inhibition (INH) [9]	Ratio IC50 [14]	other results
soluble	Not Active	Not Active	Stable	soluble	Not Active	Not Active	Stable	114	CCOC(=O)N1CCN(C(=O)[C@H](CCC(=O)O)NC(=O)c2cc(NCCO)nc(-c3ccccc3)n2)CC1	<70	<30	Not Active	0.67	Cmax [1]: 17.5 nM; F (Rattus norvegicus [2]): 3%; IC50 (P2Y purinoceptor 12): 169 nM; fraction unbound [11]: 0.135; Vd [12]: 1 L/kg; half-life [13]: 12 min; AUC (Rattus norvegicus [17]): 8.44 nM·h
soluble	Not Active	Not Active	Stable	soluble	Not Active	Not Active	Stable	126	CCOC(=O)N1CCN(C(=O)[C@H](CCC(=O)O)NC(=O)c2cc(-c3ccc[n+]([O-])c3)nc(-c3ccccc3)n2)CC1	<70	<30	Not Active	0.98	Cmax (Rattus norvegicus [18]): BLD; AUC (Rattus norvegicus [17]; BLD = below limit of detection): BLD
